From article PMC9056700 (RSC Advances, 2020)
Like-named read-outs stand apart in the source and are kept apart here. Marks after values point to notes of the source that are not given here.

Assays:
[1] = system: P388 mouse lymphocytic leukemia cells; details: cited from earlier work; for ED50: taken from a previous report
[2] = VT-1H NMR quantification of the square/folded conformational equilibrium; format: physicochemical; details: CH3CN-d3, calculated from ΔG° = ΔH° − TΔS° with van't Hoff parameters
How it was run: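 Peptide at about 5.0 mM in CH3CN-d3, with shifts referenced to internal […] (0.00 ppm). Protons assigned by 2D-COSY and ROESY (500 ms mixing time). ΔH° and ΔS° came from a linear van't Hoff plot of ln K versus 1/T, and ΔG° at 298 K was then calculated from these parameters.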

Substance | ED50 ([1]; P388 cells) | ΔG° at 298 K (conformational free energy, square to folded form) [2] [kcal/mol] | cytotoxicity (in words) ([1]; P388 cells, folded reference peptide) | cytotoxicity (in words) [1]
Ascidiacyclamide [Peptide 1] | 10.5 ^a μg mL^−1 | 0.523 | – | –
cyclo(-Ile-alloThr-D-Val-Thz-)2 (head to tail) [dASC] | >100 ^h μg mL^−1 | – | no cytotoxicity | no cytotoxicity
